Measured values as given in article PMC3929184 (Journal of controlled release : official journal of the …, 2013).

Tests used:
[1] = Glucose tolerance test after nasal administration in mice; format: in vivo, WT C57BL/6 mice; conditions: systemic uptake monitored functionally by glucose-tolerance test
Outline: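 Male C57BL/6 mice (6-9 weeks; Nnt deletion), acclimatized 2 weeks, fasted 18 h, lightly isoflurane-anesthetized. 20 μL of test peptide or its glycolipid conjugate (various concentrations) or saline was dripped slowly into the nasal cavity. After 1 h, glucose 2 g/kg was injected (n = 2 each). Blood glucose was read by glucometer from ~5 μL tail-nick blood at set times, and AUC was calculated.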

furin protease = furin protease (Homo sapiens, UniProt P09958); assay: In vitro cleavage by furin protease; format: in vitro ADME; conditions: Figure S1
Sequence of furin protease (P09958 108-794): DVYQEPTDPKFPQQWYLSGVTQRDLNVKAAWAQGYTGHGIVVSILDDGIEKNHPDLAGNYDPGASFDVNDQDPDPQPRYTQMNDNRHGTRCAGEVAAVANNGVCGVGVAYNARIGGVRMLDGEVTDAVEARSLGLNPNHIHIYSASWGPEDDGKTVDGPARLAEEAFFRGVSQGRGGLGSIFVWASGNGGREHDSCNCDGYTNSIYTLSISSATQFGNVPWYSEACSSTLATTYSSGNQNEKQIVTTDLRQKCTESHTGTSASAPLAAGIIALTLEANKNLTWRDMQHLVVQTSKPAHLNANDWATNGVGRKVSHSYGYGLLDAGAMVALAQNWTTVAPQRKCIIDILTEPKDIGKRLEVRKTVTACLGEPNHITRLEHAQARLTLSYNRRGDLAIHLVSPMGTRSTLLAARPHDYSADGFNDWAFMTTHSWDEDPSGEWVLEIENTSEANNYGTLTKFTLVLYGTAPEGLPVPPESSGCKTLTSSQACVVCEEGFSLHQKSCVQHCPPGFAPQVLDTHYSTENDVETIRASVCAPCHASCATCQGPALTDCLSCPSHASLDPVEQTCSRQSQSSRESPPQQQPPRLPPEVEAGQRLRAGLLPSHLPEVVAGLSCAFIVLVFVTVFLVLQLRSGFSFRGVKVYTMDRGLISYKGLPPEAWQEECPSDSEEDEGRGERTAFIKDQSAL

Glucagon-like peptide-1 [GLP-1*]
Mucosal absorption after nasal application [1]: evidence for absorption
Cleavage by the furin protease (furin protease): resistant to cleavage
